Measurements: ChEMBL document CHEMBL2384933, “Vitexin inhibits inflammatory pain in mice by targeting TRPV1, oxidative stress, and cytokines” (J Nat Prod, 2013)
Calls of active or inactive are those of the source.

How the values were obtained:
[1] = system: Mus musculus; assay: Antinociceptive activity in Swiss mouse assessed as inhibition of capsaicin-induced thermal hyperalgesia at 10 mg/kg, ip administered 30 mins prior to capsaicin-challenge measured after 1 to 3 hrs by hot plate test; format: functional, organism-based; design: dose 10 mg/kg
Outline: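 Dosed at 10 mg/kg ip 30 min before intraplantar capsaicin (1.6 μg/paw). Mechanical hyperalgesia measured by electronic pressure-meter as Δ withdrawal threshold (g), average of three readings. Thermal hyperalgesia measured as hot-plate latency at 55 °C with a 30 s cutoff. Both read at 1, 3 and 5 h. Six mice per group.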

[2] = system: Mus musculus; assay: Antinociceptive activity in ip dosed Swiss mouse assessed as inhibition of carrageenan-induced thermal hyperalgesia administered 30 mins prior to carrageenan-challenge measured after 1 to 5 hrs by hot plate test; format: functional, organism-based
Outline: (§1)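 Doses of 1–10 mg/kg given ip 30 min before intraplantar carrageenan (300 μg/paw). Hot plate held at 55 °C; latency to jump or lick paws recorded at 1, 3 and 5 h, with a 30 s cutoff. Two baseline latencies taken at least 10 min apart. Six mice per group.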

[3] = system: Mus musculus; assay: Antinociceptive activity in Swiss mouse assessed as inhibition of acetic acid-induced writhing response at 10 mg/kg, ip administered 30 mins prior to acetic acid-challenge measured for 20 mins; format: functional, organism-based; design: dose 10 mg/kg
Outline: (§2)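 Doses of 0.3–10 mg/kg given ip in saline 30 min before ip acetic acid (0.8% v/v in saline, 10 mL/kg). Cumulative abdominal writhing counted over 20 min and presented in 2-min intervals. Six mice per group; representative of two experiments.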

[4] = system: Mus musculus; assay: Antinociceptive activity in Swiss mouse assessed as inhibition of carrageenan-induced thermal hyperalgesia at 1 mg/kg, ip administered 30 mins prior to carrageenan-challenge measured after 1 to 5 hrs by hot plate test; format: functional, organism-based; design: dose 1 mg/kg; outline: as §1
[5] = system: Mus musculus; assay: Antinociceptive activity in ip dosed Swiss mouse assessed as inhibition of carrageenan-induced mechanical hyperalgesia administered 30 mins prior to carrageenan-challenge measured at 1 to 5 hrs by electronic pressure-meter test; format: functional, organism-based
Outline: (§3)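 Doses of 1–10 mg/kg given ip 30 min before intraplantar carrageenan (300 μg/paw). Electronic pressure-meter applied to mice on a wire grid floor; paw withdrawal with flinching was the end point, and each value is the average of three readings. Result reported as Δ withdrawal threshold (g) from baseline at 1, 3 and 5 h. Six mice per group; two-way ANOVA.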

[6] = system: Mus musculus; assay: Antinociceptive activity in Swiss mouse assessed as inhibition of complete Freund's adjuvant-induced paw flinching at 10 mg/kg, ip administered 30 mins prior to complete Freund's adjuvant-challenge measured after 30 mins; format: functional, organism-based; design: dose 10 mg/kg
Outline: (§4)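 Dosed ip 30 min before intraplantar CFA (10 μL/paw). Flinches and licking time of the injected paw counted over 0–30 min and expressed as totals for 30 min. Six mice per group; representative of two experiments.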

[7] = system: Mus musculus; assay: Antiinflammatory activity in Swiss mouse assessed as increase in carrageenan-induced IL-10 production 10 mg/kg, ip administered 30 mins prior to carrageenan-challenge measured after 3 hrs by ELISA; format: functional, organism-based; design: dose 10 mg/kg
Outline: (§5)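 Compound given ip in saline 30 min before intraplantar carrageenan (300 μg/paw). Paw skin taken 3 h later and homogenized in 500 μL buffer with protease inhibitors. TNF-α, IL-1β, IL-6, IL-33 and IL-10 measured by ELISA, reported as pg/100 mg tissue. Saline-injected paws served as controls. Six mice per group; representative of two experiments.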

[8] = system: Mus musculus; assay: Antinociceptive activity in Swiss mouse assessed as inhibition of carrageenan-induced thermal hyperalgesia at 3 to 10 mg/kg, ip administered 30 mins prior to carrageenan-challenge measured after 1 to 5 hrs by hot plate test; format: functional, organism-based; outline: as §1
[9] = system: Mus musculus; assay: Antinociceptive activity in Swiss mouse assessed as decrease in capsaicin-induced time spent for licking paw at 10 mg/kg, ip administered 30 mins prior to capsaicin-challenge measured after 5 mins; format: functional, organism-based; design: dose 10 mg/kg
Outline: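 Pretreatment ip 30 min before intraplantar capsaicin (1.6 μg/paw), given after an adaptation period. Mice observed individually for 5 min afterwards. Total flinches and time spent licking the injected paw were scored. Six mice per group; representative of two experiments; one-way ANOVA with Tukey's test.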

[10] = system: Mus musculus; assay: Antinociceptive activity in Swiss mouse assessed as inhibition of carrageenan-induced mechanical hyperalgesia at 1 to 3 mg/kg, ip administered 30 mins prior to carrageenan-challenge measured after 3 hrs by electronic pressure-meter test; format: functional, organism-based; outline: as §3
[11] = system: Mus musculus; assay: Neurotoxicity in Swiss mouse assessed as change in motor response at 10 mg/kg, ip after 3.5 hrs by rotarod test (reference value: 180 seconds); format: toxicity, organism-based; design: dose 10 mg/kg, route intraperitoneal; conditions: in vivo
Outline: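 Rota-rod with a 2.5 cm bar at 22 rpm. Mice pre-selected 24 h earlier by staying on the bar for two consecutive 180 s periods. Given 10 mg/kg ip (vehicle 2% DMSO in saline) and tested at 1.5, 3.5 and 5.5 h, with a 180 s cutoff. n = 6.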

[12] = system: Mus musculus; assay: Antiinflammatory activity in Swiss mouse assessed as inhibition of carrageenan-induced IL-1beta production 10 mg/kg, ip administered 30 mins prior to carrageenan-challenge measured after 3 hrs by ELISA; format: functional, organism-based; design: dose 10 mg/kg; conditions: at 10 mg/kg; outline: as §5
[13] = system: Mus musculus; assay: Antinociceptive activity in Swiss mouse assessed as decrease in complete Freund's adjuvant-induced time spent for licking paw at 10 mg/kg, ip administered 30 mins prior to complete Freund's adjuvant-challenge measured after 30 mins; format: functional, organism-based; design: dose 10 mg/kg; outline: as §4
[14] = system: Mus musculus; assay: Antinociceptive activity in Swiss mouse assessed as decrease in formalin-induced time spent for licking paw at 10 mg/kg, ip administered 30 mins prior to formalin-challenge measured after 30 mins; format: functional, organism-based; design: dose 10 mg/kg
Outline: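 Given ip 30 min before intraplantar formalin (25 μL of 1.5% in saline). Paw flinches and licking time recorded from 0 to 30 min in 5-min bins, covering the first (0–5 min) and second (10–30 min) phases. Six mice per group; representative of two experiments.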

[15] = system: Mus musculus; assay: Hepatotoxicity in Swiss mouse assessed as change in plasma AST level at 10 mg/kg, ip for 7 days; format: toxicity, organism-based; design: dose 10 mg/kg, route intraperitoneal; conditions: in vivo, 168 h
Outline: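 Mice dosed daily ip at 10 mg/kg for 7 days; vehicle was saline or Tris/HCl pH 8.0. Plasma AST and ALT measured with a diagnostic kit.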

[16] = system: Mus musculus; assay: Antinociceptive activity in Swiss mouse assessed as inhibition of acetic acid-induced writhing response at 1 to 3 mg/kg, ip administered 30 mins prior to acetic acid-challenge measured for 20 mins; format: functional, organism-based; outline: as §2
[17] = system: Mus musculus; assay: Antiinflammatory activity in Swiss mouse assessed as inhibition of carrageenan-induced TNFalpha production 10 mg/kg, ip administered 30 mins prior to carrageenan-challenge measured after 3 hrs by ELISA; format: functional, organism-based; design: dose 10 mg/kg; conditions: at 10 mg/kg; outline: as §5
[18] = system: Mus musculus; assay: Antinociceptive activity in Swiss mouse assessed as inhibition of complete Freund's adjuvant-induced thermal hyperalgesia at 10 mg/kg, ip administered 24 hrs after complete Freund's adjuvant-challenge for seven days by hot plate test; format: functional, organism-based; design: dose 10 mg/kg
Outline: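 Treatment at 10 mg/kg ip given daily, starting 24 h after intraplantar CFA (10 μL/paw), for seven days. Electronic pressure-meter (Δ threshold, g) and hot plate (55 °C, 30 s cutoff) read every 24 h over days 1–8. Six mice per group.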

O=c1cc(-c2ccc(O)cc2)oc2c([C@@H]3O[C@H](CO)[C@@H](O)[C@H](O)[C@H]3O)c(O)cc(O)c12 [VITEXIN]
inhibition [1]: Active
inhibition [2]: Dose-dependent effect
inhibition [3]: Active
inhibition [4]: inactive
inhibition [5]: Dose-dependent effect
inhibition [6]: Active
Activity [7]: Active
inhibition [8]: Active
inhibition [9]: Active
inhibition [10]: Active
Time [11]: 180 s
inhibition [12]: Active
inhibition [13]: Active
inhibition [14]: Active
Activity [15]: Non-toxic
inhibition [16]: Active
inhibition [17]: Active
inhibition [18]: Active
